Experimental data taken from ChEMBL document CHEMBL4732262, “Identification of two novel thiophene analogues as inducers of autophagy mediated cell death in breast cancer cells” (Bioorg Med Chem, 2021).
Active and inactive are the calls of the source. The rule behind the calls is not given here.

Assays:
MCF7 [1] = experiment: Cytotoxicity against human MCF7 cells assessed as reduction in cell viability after 24 hrs by MTT assay; type: functional, cell-based; details: MCF7, 24 h
Method in brief: (§1)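 Cells seeded ~5 × 10^3 per well in 96-well plates, exposed to 0–40 µM for 24 h. MTT added at 0.5 mg/ml for 3 h, formazan dissolved in DMSO, absorbance read at 540 nm. IC50 taken from plotted curves. Duplicate wells, two independent repeats. MCF7 grown in DMEM, MDA-MB-231 in RPMI, both with 10% FBS at 37 °C and 5% CO2.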

MDA-MB-231 [2] = experiment: Cytotoxicity against human MDA-MB-231 cells assessed as reduction in cell viability after 24 hrs by MTT assay; type: functional, cell-based; details: MDA-MB-231, 24 h; method in brief: as §1
MCF7 [3] = experiment: Induction of apoptosis in human MCF7 cells assessed as increase in cell death at 2.5 uM after 24 hrs by EtBr/AO staining based fluorescence microscopic method; type: functional
Method in brief: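 ~5 × 10^4 MCF7 cells on coverslips given 2.5 µM for 24 h, then PBS-washed and stained with 1:1 ethidium bromide/acridine orange (0.4 mg/ml each). Viewed by fluorescence microscopy, excitation 480 nm with a 515–530 nm barrier filter. Apoptotic, necrotic and viable cells scored from 200 cells per sample.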

MCF7 [4] = experiment: Induction of autophagy in human MCF7 cells assessed as increase in p62 degradation at 2.5 uM after 24 hrs by Western blot analysis; type: functional, cell-based
Method in brief: (§2)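 MCF7 cells (~5 × 10^6) left untreated (DMSO control) or exposed to 2.5 µM compound for 24 h. Lysed in RIPA buffer, probed overnight at 4 °C, then given infrared-tagged secondary antibodies for 1 h at 37 °C and imaged by infrared scanning. LC3-II/I ratio and p62 taken by densitometry with GAPDH as loading control. Two independent experiments.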

MDA-MB-231 [5] = experiment: Induction of apoptosis in human MDA-MB-231 cells assessed as late apoptotic cells at 2.5 uM after 24 hrs by annexin V-FITC/Propidium iodide staining based flow cytometric analysis (reference value: 0.08%); type: functional
MDA-MB-231 [6] = experiment: Induction of apoptosis in human MDA-MB-231 cells assessed as early apoptotic cells at 2.5 uM after 24 hrs by annexin V-FITC/Propidium iodide staining based flow cytometric analysis (reference value: 1.54%); type: functional
MCF7 [7] = experiment: Induction of apoptotic in human MCF7 cells assessed as increase in Bim protein expression at 2.5 uM after 24 hrs by Western blot analysis; type: functional, cell-based
Method in brief: (§3)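 MCF7 or MDA-MB-231 cells given 2.5 µM or DMSO for 24 h, then lysed in RIPA buffer. Immunoblots probed overnight at 4 °C, followed by infrared-labelled secondary antibody for 1 h at 37 °C. Bands imaged and quantified densitometrically, with GAPDH as loading control. Representative of two independent experiments.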

MCF7 (Homo sapiens) = experiment: Induction of apoptosis in human MCF7 cells assessed as increase in cell death at 2.5 uM after 24 hrs by EtBr/AO staining based fluorescence microscopic method
MCF7 [8] = experiment: Induction of apoptosis in human MCF7 cells assessed as late apoptotic cells at 2.5 uM after 24 hrs by annexin V-FITC/Propidium iodide staining based flow cytometric analysis (reference value: 0.2%); type: functional
MCF7 [9] = experiment: Induction of autophagy in human MCF7 cells assessed as increase in Beclin1 protein expression at 2.5 uM after 24 hrs by Western blot analysis; type: functional, cell-based; method in brief: as §3
MDA-MB-231 [10] = experiment: Induction of apoptosis in human MDA-MB-231 cells assessed as necrotic cells at 2.5 uM after 24 hrs by annexin V-FITC/Propidium iodide staining based flow cytometric analysis (reference value: 0.65%); type: functional
MCF7 [11] = experiment: Induction of autophagy in human MCF7 cells assessed as increase in Bcl2L11 mRNA expression at 2.5 uM after 24 hrs by RT-PCR analysis; type: functional, cell-based
Method in brief: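 MCF7 cells given 2.5 µM or DMSO for 24 h. Total RNA extracted with TRIzol and reverse-transcribed, then SYBR Green qPCR across 34 autophagy-regulatory genes (95 °C 10 min; 40 cycles of 95 °C 15 s and 60 °C 1 min). Relative expression by 2^-ΔΔCt against housekeeping genes and DMSO control, shown as log2. Two independent experiments.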

MCF7 [12] = experiment: Induction of apoptosis in human MCF7 cells assessed as necrotic cells at 2.5 uM after 24 hrs by annexin V-FITC/Propidium iodide staining based flow cytometric analysis (reference value: 1.22%); type: functional
MCF7 [13] = experiment: Induction of apoptosis in human MCF7 cells assessed as early apoptotic cells at 2.5 uM after 24 hrs by annexin V-FITC/Propidium iodide staining based flow cytometric analysis (reference value: 3.94%); type: functional
MCF7 [14] = experiment: Induction of autophagy in human MCF7 cells expressing GFP tagged LC3-2 assessed as increase in […] puncta formation at 2.5 uM after 24 hrs by confocal microscopic analysis; type: functional, cell-based
Method in brief: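 MCF7 cells (~1 × 10^6) at 70% confluency on glass-bottom dishes were transiently transfected with GFP-LC3 (Lipofectamine 3000). 24 h later they received 2.5 µM compound or DMSO for another 24 h. Nuclei were stained with Hoechst 33342 and lysosomes with LysoTracker Red DND-99, then imaged by live-cell confocal microscopy. LC3 puncta were counted in at least 10 cells from 3 fields. Two independent experiments.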

MCF7 [15] = experiment: Induction of autophagy in human MCF7 cells assessed as LC3-2 to LC3-1 protein ratio at 2.5 uM after 24 hrs by Western blot analysis (reference value: 0.22 to 0.8); type: functional
MCF7 [16] = experiment: Induction of autophagy in human MCF7 cells assessed as increase in LC3-2 to LC3-1 protein ratio at 2.5 uM after 24 hrs by Western blot analysis; type: functional, cell-based; method in brief: as §2
MDA-MB-231 [17] = experiment: Cytotoxicity against human MDA-MB-231 cells assessed as reduction in cell viability at 100 uM after 24 hrs by MTT assay; type: functional, cell-based
MCF7 [18] = experiment: Cytotoxicity against human MCF7 cells assessed as reduction in cell viability at 100 uM after 24 hrs by MTT assay; type: functional, cell-based

SMILES	IC50 (MCF7 [1]) [µM]	IC50 (MDA-MB-231 [2]) [µM]	Activity (MDA-MB-231 [5]) [%]	Activity (MDA-MB-231 [6]) [%]	Activity (MCF7 [8]) [%]	Activity (MDA-MB-231 [10]) [%]	Activity (MCF7 [12]) [%]	Activity (MCF7 [13]) [%]	Ratio (MCF7 [15])	also measured
Cc1cc2c3c(ccc2s1)C(=O)C(=O)c1sccc1-3	14.6	20.6	–	–	–	–	–	–	–	–
COc1ccc2ccc3c(c2c1)-c1ccsc1C(=O)C3=O	8.02	6	0.13	1.8	0.55	1.19	1.85	4.39	11.1	Activity (MCF7 [3]): Active; Activity (MCF7 [4]): Active; Activity (MCF7 [7]): Active; Activity (MCF7 (Homo sapiens)): Active; Activity (MCF7 [9]): inactive; Activity (MCF7 [11]): Active; Activity (MCF7 [14]): Active; Activity (MCF7 [16]): Active
O=C1C(=O)c2ccc3ccccc3c2-c2sccc21	12.8	15.6	–	–	–	–	–	–	–	–
O=C1C(=O)c2c(ccc3ccccc23)-c2ccoc21	14.4	20.9	–	–	–	–	–	–	–	–
Cc1cc2c3c(ccc2s1)C(=O)C(=O)c1ccsc1-3	17.5	23.4	–	–	–	–	–	–	–	–
CCN(CC)CCCC(C)Nc1ccnc2cc(Cl)ccc12 (centres undefined)	–	–	–	–	–	–	–	–	–	Activity (MDA-MB-231 [17]): Active; Activity (MCF7 [18]): Active
O=C1C(=O)c2occc2-c2c1ccc1ccccc21	15.8	17.4	–	–	–	–	–	–	–	–
Cc1coc2c1C(=O)C(=O)c1c-2ccc2c(C)cccc12 [TANSHINONE I]	7.93	7.96	0.18	1.44	0.91	3.56	3.63	14.3	0.61	–
Cc1coc2c1C(=O)C(=O)c1c-2ccc2c1CCCC2(C)C [TANSHINONE IIA]	7.79	7.7	0.34	9.23	0.31	2.11	5.27	2.9	1.46	Activity (MCF7 [3]): Active; Activity (MCF7 (Homo sapiens)): Active
